From PubChem BioAssay
T cruzi growth-1 – blocks T. cruzi growth in NIH3T3 culture; T. cruzi beta-gal in NIH3T3, GalScreen luminescence, 90 h; inhibition, % at 8.34 µM; hit rate 5.9% among 77,000; AID 624255;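 active means mean inhibition above about 93%, with at least 55% of replicates each passing it, limit read from the data, passing the limit was not always enough; inconclusive means only one of those two conditions holds; inactive means neither condition holds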
IDH1 mut inh – inhibitors of human IDH1 R132H; AID 624101; IDH1 R132H reductase, diaphorase/resazurin fluorescence, 60 min; inhibition, % at 10 µM; O75874; hit rate 0.18% among 70,000; in the data active means inhibition above about 34%; inconclusive means no clear call, values can overlap the other calls; inactive means below about 11%;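 further: 0% = DMSO and 100% = no enzyme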
Target sequence (O75874 whole entry R132H): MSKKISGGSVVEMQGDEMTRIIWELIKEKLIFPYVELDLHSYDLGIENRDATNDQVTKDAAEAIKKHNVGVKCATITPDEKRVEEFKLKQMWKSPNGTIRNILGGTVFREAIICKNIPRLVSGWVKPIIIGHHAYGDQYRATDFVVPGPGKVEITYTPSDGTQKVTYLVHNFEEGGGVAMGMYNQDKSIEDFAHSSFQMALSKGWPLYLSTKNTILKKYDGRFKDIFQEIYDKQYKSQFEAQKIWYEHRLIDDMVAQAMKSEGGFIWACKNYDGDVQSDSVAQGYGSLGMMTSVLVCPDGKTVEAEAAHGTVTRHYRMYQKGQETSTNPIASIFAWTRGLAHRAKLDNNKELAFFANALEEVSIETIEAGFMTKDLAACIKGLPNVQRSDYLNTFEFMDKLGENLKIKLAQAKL
KDM4C inh – blocks human GASC-1 (KDM4C) demethylase activity | GST-KDM4C 2-372, H3K9me3 peptide, LANCE TR-FRET | inhibition, % at 12.5 µM | hit rate 0.15% among 96,000 | AID 720574;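 active means mean replicate inhibition above about 25%, with at least 55% of replicates also reaching it, limit read from the data, passing the limit was not always enough; inconclusive means only one of those two conditions met; inactive means neither condition met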
Target sequence (Q9H3R0 2-372 limits assumed): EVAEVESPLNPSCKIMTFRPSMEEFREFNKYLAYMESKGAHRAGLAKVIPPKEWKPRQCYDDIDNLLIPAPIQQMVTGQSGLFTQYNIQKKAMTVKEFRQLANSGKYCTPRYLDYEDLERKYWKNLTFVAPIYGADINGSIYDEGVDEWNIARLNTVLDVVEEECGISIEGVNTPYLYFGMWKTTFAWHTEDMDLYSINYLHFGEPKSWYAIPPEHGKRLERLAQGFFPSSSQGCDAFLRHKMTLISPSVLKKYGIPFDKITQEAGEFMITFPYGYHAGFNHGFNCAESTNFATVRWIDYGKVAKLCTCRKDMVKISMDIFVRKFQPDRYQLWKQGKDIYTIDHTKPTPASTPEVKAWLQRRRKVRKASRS
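Test system – GST-tagged GASC-1 (JMJD2C) catalytic fragment, aa 2-372 · Medium – HEPES buffer, pH 7.5, plus ascorbate · Reagent – H3K9me3 peptide with Fe(II)/2OG · Compound – one test concentration per compound · Timing – 30 min reaction, 60 min detection, RT · Technique – TR-FRET with Eu antibody and ULight streptavidin, EDTA stop · Read-out basis – inhibition from TR-FRET ratio decrease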
T cruzi growth-2 – Trypanosoma cruzi proliferation inhibition. inhibition, % at 8.35 µM. shares compounds with T cruzi growth-1. T. cruzi beta-gal in NIH3T3, GalScreen luminescence, 90 h. hit rate 72% among 5,600. AID 651739;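 active means mean replicate inhibition above about 95% and at least 55% of replicates individually reaching it, limit read from the data; inconclusive means only one of the two criteria is met; inactive means neither criterion is met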
T cruzi growth-3 – blocks T. cruzi growth in NIH3T3 host cells; inhibition, % at 2.09 µM; T. cruzi beta-gal in NIH3T3, GalScreen luminescence, 90 h; shares compounds with T cruzi growth-1; hit rate 21% among 5,600;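 active means mean inhibition above about 95%, with at least 55% of replicates also reaching it, limit read from the data; inconclusive means meets just one of the two conditions; inactive means meets neither condition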;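 further: plate controls were neutral control median for no effect and positive control median for full effect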
NIH3T3 tox – cytotoxicity in mouse NIH/3T3 fibroblasts; shares compounds with T cruzi growth-1; NIH/3T3 viability, CellTiter-Glo ATP luminescence, 90 h; cytotoxicity (signal decrease), % at 8.35 µM; hit rate 14% among 5,600; AID 651742;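 active means mean signal decrease across replicates above about 35% based on untreated-well scatter, with enough replicates individually passing, limit read from the data; inconclusive means no rule stated though some were filed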;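 further: 0% = median of neutral control wells and 100% = median of positive control wells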
NIH3T3 tox 2 – cytotoxicity in mouse NIH/3T3 fibroblasts | shares compounds with T cruzi growth-1 | inhibition, % at 24.9 µM | AID 651744 | hit rate 56% among 5,600 | NIH/3T3 viability, CellTiter-Glo ATP luminescence, 90 h;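 active means mean loss of cell viability signal at or above a set limit, and enough replicates individually reaching it; inconclusive means meets only the mean limit or only the replicate share; inactive means meets neither condition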;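 further: 0% = median of neutral control wells and 100% = median of positive control wells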
* hit, by the source's call; ? = inconclusive; . = no result shown; ! = not confirmed by another sample. Only a selection was taken, and hits are over-represented in it overall.

SMILES	T cruzi growth-1	IDH1 mut inh	KDM4C inh	T cruzi growth-2	T cruzi growth-3	NIH3T3 tox	NIH3T3 tox 2
Cc1ccccc1-c1ccc([C@@H]2[C@@H](CO)N3CCCCN(S(=O)(=O)c4cn(C)cn4)C[C@H]23)cc1	88.5	.	-0.7	.	.	.	.
Cc1ccn2cc(-c3cccc(NS(=O)(=O)c4cc([N+](=O)[O-])ccc4C)c3)nc2c1	.	-1.0	.	.	.	.	.
COCC#Cc1ccc([C@H]2[C@H]3CN(C(=O)CN(C)C)CCCCN3[C@H]2CO)cc1	21.1	.	1.6	.	.	.	.
C[C@H]1CCCCO[C@H](CN(C)C(=O)Nc2ccccc2)[C@@H](C)CN([C@@H](C)CO)C(=O)c2cc(NC(=O)Nc3ccc(F)cc3)ccc2O1	18.9	.	-1.5	.	.	.	.
COc1ccc(S(=O)(=O)Nc2ccc3c(c2)C(=O)N([C@@H](C)CO)C[C@H](C)[C@@H](CN(C)C(=O)Nc2ccccc2)OCCCC[C@H](C)O3)cc1	10.3	.	0.5	.	.	.	.
O=C(Nc1ccc(Cl)cc1)N1C[C@H]2[C@@H](c3ccccc31)[C@H](CO)N2CC1CCCC1	31.1	.	-1.3	.	.	.	.
COc1ccc(OC)c(NC(=O)COc2ccc(C(=O)Nc3ccc(C)cc3)cc2)c1	.	0.2	.	.	.	.	.
C[C@@H]1CCCCO[C@H](CN(C)S(=O)(=O)c2ccc(Cl)cc2)[C@H](C)CN([C@H](C)CO)C(=O)c2cc(NC(=O)CCC(F)(F)F)ccc2O1	98.6*	.	0.0	106.3*	33.6	14.2	29.6*
Cc1cccc(CSc2nnc(NC(=O)c3oc4ccc(F)cc4c3C)s2)c1	.	0.4	.	.	.	.	.
COc1ccc(-c2ccc3c(c2)[C@@H]2[C@@H](CCN2C(=O)c2ccncc2)[C@H](CO)N3C)cc1	?	.	1.1	108.4*	41.6	-2.1	10.1
COc1ccc(NC(=O)Nc2ccc3c(c2)C(=O)N([C@@H](C)CO)C[C@@H](C)[C@H](CN(C)C(=O)Nc2ccc(C(F)(F)F)cc2)OCCCC[C@@H](C)O3)cc1	114.3*	-0.5	16.8	108.8*	109.4*	-14.2	6.0
O=C(c1ccccc1F)N1CC[C@@H]2[C@@H](CO)Nc3ccc(C#Cc4ccccc4)cc3[C@@H]21	?	.	-4.5	108.9*	85.8	9.0	104.0*
Cc1ccc(C)c(NC(=O)CSc2cc(C)c3ccccc3n2)c1	.	1.4	.	.	.	.	.
CC(C)NC(=O)N1[C@H](CO)[C@H](c2ccc(C#CC3CC3)cc2)[C@@H]1C#N	76.1	.	-0.7	.	.	.	.
Cc1cc(C)nc(SCc2noc(-c3ccc(Cl)cc3)n2)n1	.	-1.0	.	.	.	.	.
COc1ccc(NC(=O)CSc2nc3c(c(C(F)(F)F)n2)CCCC3)c([N+](=O)[O-])c1	.	-0.5	.	.	.	.	.
CCOC(=O)c1sc2ncn(CC(=O)Nc3cccc(Br)c3)c(=O)c2c1C	.	0.2	.	.	.	.	.
O=C(C1CCCCC1)N1C[C@H]2[C@@H](c3ccccc31)[C@@H](CO)N2Cc1ccccc1Cl	101.4*	.	0.4	102.6*	23.8	14.7	33.7
CCCC#Cc1ccc([C@@H]2[C@@H](CO)N3CCCCN(S(=O)(=O)c4ccccc4F)C[C@@H]23)cc1	50.5	.	2.4	.	.	.	.
COc1ccc(CN(C)C[C@H]2Oc3ccc(NC(=O)Nc4cccc5ccccc45)cc3C(=O)N([C@H](C)CO)C[C@H]2C)cc1	62.5	-1.3	.	.	.	.	.
COC(=O)c1ccc(NC(=O)CSc2nnc(-c3ccc(NC(C)=O)cc3)n2C)cc1	.	-0.4	.	.	.	.	.
Cc1sc2ncn(CC(=O)Nc3c(C(C)C)cccc3C(C)C)c(=O)c2c1C	.	-0.1	.	.	.	.	.
C[C@@H]1CN([C@H](C)CO)C(=O)Cc2cc(NS(=O)(=O)c3ccc(F)cc3)ccc2O[C@H]1CN(C)Cc1ccc(Cl)c(Cl)c1	70.7	0.3	0.6	.	.	.	.
O=C(Cc1ccccc1)N1CC[C@@H]2[C@H]1c1cc(-c3ccccc3F)ccc1N[C@@H]2CO	112.7*	.	0.7	89.1	67.1	-9.7	53.0*
COc1cc2c(cc1NC(=O)CSc1nnc(-c3cnccn3)n1-c1ccccc1)oc1ccccc12	.	0.8	.	.	.	.	.
SMILES	T cruzi growth-1	IDH1 mut inh	KDM4C inh	T cruzi growth-2	T cruzi growth-3	NIH3T3 tox	NIH3T3 tox 2
O=C(C1CCCC1)N1CCCCN2[C@@H](CO)[C@H](c3ccc(C#CC4(O)CCCC4)cc3)[C@@H]2C1	?	.	.	97.7*	81.5	33.1	43.8*
C[C@@H]1CN([C@H](C)CO)S(=O)(=O)c2ccc(C3=CCCC3)cc2O[C@@H]1CN(C)C(=O)C1CCCCC1	115.2*	.	0.1	102.2*	80.1	?	25.4
COc1cccc(S(=O)(=O)N2CCCCN3[C@H](CO)[C@H](c4ccc(-c5cccnc5)cc4)[C@@H]3C2)c1	117.7*	.	-1.3	103.2*	66.1	-7.7	23.9
CCN1[C@@H]2c3ccc(C4=CCCCC4)c(=O)n3C[C@@H]2[C@@H](CO)[C@@H]1C(=O)OC	96.9*	.	3.5	-5.6	-17.7	-23.3	3.0
C/C=C/c1ccc2c(c1)O[C@H](CN(C)C(=O)Nc1cc(F)ccc1F)[C@@H](C)CN([C@@H](C)CO)S2(=O)=O	100.3*	-2.6	-0.2	101.1*	32.8	0.5	25.0
Cc1ccc(S(=O)(=O)Nc2ccc3c(c2)C(=O)N([C@@H](C)CO)C[C@H](C)[C@H](CN(C)S(=O)(=O)c2cccs2)OCCCC[C@H](C)O3)cc1	.	0.8	-2.5	.	.	.	.
O=S(=O)(c1ccc(F)cc1)N1CCCCN2[C@H](CO)[C@@H](c3ccc(-c4ccccc4F)cc3)[C@H]2C1	84.7	.	.	.	.	.	.
COc1ccccc1C1CC(c2ccc(C)cc2)=NN1C(=O)CCC(=O)O (stereo not given)	.	0.7	.	.	.	.	.
O=C(O)CCC1OC(=O)C(=O)C1c1ccccc1 (stereo not given)	.	0.1	.	.	.	.	.
COc1ccc(S(=O)(=O)Nc2ccc3c(c2)C(=O)N([C@@H](C)CO)C[C@@H](C)[C@H](CN(C)C(=O)Nc2ccc(C(F)(F)F)cc2)OCCCC[C@H](C)O3)cc1	79.0	.	0.0	.	.	.	.
CCOc1cccc2c(C)nc(Nc3nc4c(c(=O)[nH]3)CCCC4)nc12	.	2.1	.	.	.	.	.
CO[C@H](CN(C)C(=O)Nc1ccc(C(F)(F)F)cc1)[C@@H](C)CN(Cc1ccccc1Cl)[C@@H](C)CO	100.6*	-0.3	-2.2	100.7*	77.4	46.8*	103.6*
COCC#Cc1ccc2c(c1)O[C@@H](CN(C)CC1CCOCC1)[C@@H](C)CN([C@H](C)CO)S2(=O)=O	-27.5	.	-2.0	.	.	.	.
COC1CC(OC2C(C)OC(OC3C(C)OC(OC4C(C)OCC(OC5C(O)C(O[C@H]6CC[C@@]7(C)C(=CC[C@]8(O)C7CC(OC(=O)c7ccccc7)[C@@]7(C)[C@]8(O)CC[C@@]7(O)C(C)=O)C6)OC(CO)C5OC5OC(CO)C(O)C(O)C5O)C4OC)CC3OC)CC2OC)OC(C)C1O (stereo not given in full)	.	-0.3	.	.	.	.	.
C[C@H](CO)N1C[C@H](C)[C@H](CN(C)C(=O)Nc2ccc3c(c2)OCO3)OCCCC[C@H](C)Oc2ccc(NS(=O)(=O)c3ccccc3)cc2C1=O	101.3*	-1.6	0.0	107.0*	40.5	6.1	-4.9
C[C@@H]1CN([C@H](C)CO)S(=O)(=O)c2ccc(/C=C/c3ccccc3)cc2O[C@@H]1CN(C)C(=O)NC1CCCC1	82.1	.	-0.7	.	.	.	.
